In ChEMBL document CHEMBL1126988, “Quinolone antibacterials containing the new 7-[3-(1-aminoethyl)-1- pyrrolidinyl] side chain: the effects of the 1-aminoethyl moiety and its stereochemical configurations on potency and in vivo efficacy” (J Med Chem, 1993):
≈ marks a conversion by molar mass, not a printed value.

How the values were obtained:
[1] = tested on: Escherichia coli; assay: Antibacterial activity in vitro against Escherichia coli Vogel; assay type: functional; conditions: Escherichia coli; read-out: MIC
Outline: (§1)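 Standard microtitration broth assay against a panel of 10 Gram-positive and Gram-negative organisms. MIC read in µg/mL and averaged over multiple experiments.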

[2] = tested on: Streptococcus pyogenes; assay: Compounds were evaluated in vivo for antibacterial activity for mouse protection against Streptococcus pyogenes C 203 after oral administration; assay type: functional; conditions: Streptococcus pyogenes, C 203, po; read-out: PD50
[3] = tested on: Staphylococcus aureus; assay: Minimum inhibitory concentration was evaluated in vitro against Staphylococcus aureus UC 76; assay type: functional; outline: as §1
[4] = tested on: Pseudomonas aeruginosa; assay: Minimum inhibitory concentration was evaluated in vitro against Pseudomonas aeruginosa UI-18; assay type: functional; conditions: Pseudomonas aeruginosa; read-out: MIC; outline: as §1
[5] = tested on: Streptococcus pneumoniae; assay: Minimum inhibitory concentration was evaluated in vitro against Streptococcus pneumoniae SV-1; assay type: functional; outline: as §1
[6] = tested on: Klebsiella pneumoniae; assay: Minimum inhibitory concentration was evaluated in vitro against Klebsiella pneumoniae MGH2; assay type: functional; conditions: Klebsiella pneumoniae; read-out: MIC; outline: as §1
[7] = tested on: Providencia rettgeri; assay: Minimum inhibitory concentration was evaluated in vitro against Providencia rettgeri M1771; assay type: functional; conditions: Providencia rettgeri; read-out: MIC; outline: as §1
[8] = tested on: Enterococcus faecalis; assay: Minimum inhibitory concentration was evaluated in vitro against Enterococcus faecalis MGH-2; assay type: functional; outline: as §1
[9] = tested on: Streptococcus pyogenes; assay: Minimum inhibitory concentration was evaluated in vitro against Streptococcus pyogenes C 203; assay type: functional; outline: as §1
[10] = tested on: Enterobacter cloacae; assay: Minimum inhibitory concentration in vitro against Enterobacter cloacae MA 2646; assay type: functional; conditions: Enterobacter cloacae; read-out: MIC
[11] = tested on: Streptococcus pyogenes; assay: Antibacterial activity measured as mouse protection against Streptococcus pyogenes C 203 after subcutaneous administration; assay type: functional; conditions: Streptococcus pyogenes, C 203, sc; read-out: PD50
[12] = tested on: Escherichia coli; assay: Antibacterial activity against Escherichia coli Vogel after oral administration in mouse; assay type: functional; conditions: for ED50: Escherichia coli, po, read-out: PD50
[13] = Clonogenic cytotoxicity against hamster V-79 cells; assay type: functional, Cricetulus griseus, V79
Outline: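 Chinese hamster V-79 cells grown overnight, then drug-treated for 3 h at 37 °C. Medium is replaced with fresh medium and cells are incubated 5 days to allow colony formation. IC50 (µg/mL) is the concentration inhibiting colony formation by 50% relative to control.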

[14] = tested on: Escherichia coli; assay: Antibacterial activity against Escherichia coli Vogel after subcutaneous administration in mouse; assay type: functional; conditions: Escherichia coli, sc; read-out: PD50
[15] = tested on: Staphylococcus aureus; assay: Minimum inhibitory concentration was evaluated in vitro against Staphylococcus aureus H 228; assay type: functional; outline: as §1
[16] = species: Mus musculus; assay: Compounds were evaluated for phototoxicity no-effect dose in mouse; assay type: functional
Outline: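 Depilated female CD-1 mice, five per dose plus controls. Animals are dosed orally and then exposed daily to UV-A (320–400 nm) for 3 h, for up to 4 days or until a definite positive response. Redness or erythema relative to controls, read 24 h after irradiation, counts as positive. Reported as the highest dose with no effect (mg/kg).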

[17] = Staphylococcus aureus, read-out: MIC
[18] = Streptococcus pneumoniae, read-out: MIC
[19] = Enterococcus faecalis, read-out: MIC
[20] = Streptococcus pyogenes, read-out: MIC

CCn1cc(C(=O)O)c(=O)c2cc(F)c(N3CCC(C(C)N)C3)c(OC)c21 (racemic)
MIC [1]: 0.05 µg/mL (≈ 0.132 µM)
ED50 [2]: 3 mg/kg
MIC [3, 17]: 0.003 µg/mL (≈ 0.00795 µM)
MIC [4]: 0.8 µg/mL (≈ 2.12 µM)
MIC [5, 18]: 0.003 µg/mL (≈ 0.00795 µM)
MIC [6]: 0.1 µg/mL (≈ 0.265 µM)
MIC [7]: 0.1 µg/mL (≈ 0.265 µM)
MIC [8, 19]: 0.006 µg/mL (≈ 0.0159 µM)
MIC [9, 20]: 0.003 µg/mL (≈ 0.00795 µM)
MIC [10]: 0.1 µg/mL (≈ 0.265 µM)
ED50 [11]: 0.2 mg/kg
ED50 [12]: 9 mg/kg
Cytotoxicity [13]: 19 µg/mL
ED50 [14]: 3 mg/kg
MIC [15, 17]: 0.006 µg/mL (≈ 0.0159 µM)

CCNCC1CCN(c2nc3c(cc2F)c(=O)c(C(=O)O)cn3-c2ccc(F)cc2F)C1 (stereo unspecified)
MIC [1]: 0.2 µg/mL (≈ 0.448 µM)
ED50 [2]: 8 mg/kg
MIC [3, 17]: 0.025 µg/mL (≈ 0.056 µM)
MIC [4]: 1.6 µg/mL (≈ 3.58 µM)
MIC [5, 18]: 0.1 µg/mL (≈ 0.224 µM)
MIC [6]: 0.4 µg/mL (≈ 0.896 µM)
MIC [7]: 0.8 µg/mL (≈ 1.79 µM)
MIC [8, 19]: 0.2 µg/mL (≈ 0.448 µM)
MIC [9, 20]: 0.1 µg/mL (≈ 0.224 µM)
MIC [10]: 0.2 µg/mL (≈ 0.448 µM)
ED50 [11]: 3 mg/kg
ED50 [12]: 6 mg/kg
ED50 [14]: 4 mg/kg
MIC [15, 17]: 0.1 µg/mL (≈ 0.224 µM)

COc1c(N2CCC(C)(CN)C2)c(F)cc2c(=O)c(C(=O)O)cn(C3CC3)c12 (stereo unspecified)
MIC [1]: 0.1 µg/mL (≈ 0.257 µM)
ED50 [2]: 5 mg/kg
MIC [3, 17]: 0.006 µg/mL (≈ 0.0154 µM)
MIC [4]: 1.6 µg/mL (≈ 4.11 µM)
MIC [5, 18]: 0.013 µg/mL (≈ 0.0334 µM)
MIC [6]: 0.2 µg/mL (≈ 0.514 µM)
MIC [7]: 0.4 µg/mL (≈ 1.03 µM)
MIC [8, 19]: 0.025 µg/mL (≈ 0.0642 µM)
MIC [9, 20]: 0.013 µg/mL (≈ 0.0334 µM)
MIC [10]: 0.1 µg/mL (≈ 0.257 µM)
ED50 [11]: 1 mg/kg
ED50 [12]: 18 mg/kg
ED50 [14]: 3 mg/kg
MIC [15, 17]: 0.025 µg/mL (≈ 0.0642 µM)

CCn1cc(C(=O)O)c(=O)c2cc(F)c(N3CCC(CN)C3)c(F)c21 (stereo unspecified)
MIC [1]: 0.1 µg/mL (≈ 0.285 µM)
ED50 [2]: 100 mg/kg
MIC [3, 17]: 0.1 µg/mL (≈ 0.285 µM)
MIC [4]: 0.4 µg/mL (≈ 1.14 µM)
MIC [5, 18]: 0.1 µg/mL (≈ 0.285 µM)
MIC [6]: 0.4 µg/mL (≈ 1.14 µM)
MIC [7]: 0.4 µg/mL (≈ 1.14 µM)
MIC [8, 19]: 0.1 µg/mL (≈ 0.285 µM)
MIC [9, 20]: 0.05 µg/mL (≈ 0.142 µM)
MIC [10]: 0.2 µg/mL (≈ 0.569 µM)
ED50 [11]: 5 mg/kg
ED50 [12]: 90 mg/kg
ED50 [14]: 1 mg/kg
MIC [15, 17]: 0.1 µg/mL (≈ 0.285 µM)

CC1(CN)CCN(c2c(F)c(N)c3c(=O)c(C(=O)O)cn(C4CC4)c3c2F)C1 (stereo unspecified)
MIC [1]: 0.2 µg/mL (≈ 0.51 µM)
ED50 [2]: 8 mg/kg
MIC [3, 17]: 0.003 µg/mL (≈ 0.00765 µM)
MIC [4]: 0.8 µg/mL (≈ 2.04 µM)
MIC [5, 18]: 0.003 µg/mL (≈ 0.00765 µM)
MIC [6]: 0.1 µg/mL (≈ 0.255 µM)
MIC [7]: 0.2 µg/mL (≈ 0.51 µM)
MIC [8, 19]: 0.025 µg/mL (≈ 0.0637 µM)
MIC [9, 20]: 0.013 µg/mL (≈ 0.0331 µM)
MIC [10]: 0.1 µg/mL (≈ 0.255 µM)
ED50 [11]: 1 mg/kg
PD50 [12]: 9 mg/kg
ED50 [14]: 1 mg/kg
MIC [15, 17]: 0.013 µg/mL (≈ 0.0331 µM)

CCNCC1CCN(c2cc3c(c(N)c2F)c(=O)c(C(=O)O)cn3C2CC2)C1 (stereo unspecified)
MIC [1]: 0.1 µg/mL (≈ 0.257 µM)
ED50 [2]: > 100 mg/kg
MIC [3, 17]: 0.025 µg/mL (≈ 0.0644 µM)
MIC [4]: 1.6 µg/mL (≈ 4.12 µM)
MIC [5, 18]: 0.05 µg/mL (≈ 0.129 µM)
MIC [6]: 0.4 µg/mL (≈ 1.03 µM)
MIC [7]: 0.8 µg/mL (≈ 2.06 µM)
MIC [8, 19]: 0.05 µg/mL (≈ 0.129 µM)
MIC [9, 20]: 0.1 µg/mL (≈ 0.257 µM)
MIC [10]: 0.1 µg/mL (≈ 0.257 µM)
ED50 [11]: 11 mg/kg
ED50 [12]: 90 mg/kg
ED50 [14]: 3 mg/kg
MIC [15, 17]: 0.2 µg/mL (≈ 0.515 µM)

CNCC1CCN(c2cc3c(cc2F)c(=O)c(C(=O)O)cn3C2CC2)C1 (stereo unspecified)
MIC [1]: 0.1 µg/mL (≈ 0.278 µM)
ED50 [2]: > 50 mg/kg
MIC [3, 17]: 0.025 µg/mL (≈ 0.0696 µM)
MIC [4]: 0.8 µg/mL (≈ 2.23 µM)
MIC [5, 18]: 0.05 µg/mL (≈ 0.139 µM)
MIC [6]: 0.2 µg/mL (≈ 0.556 µM)
MIC [7]: 0.4 µg/mL (≈ 1.11 µM)
MIC [8, 19]: 0.1 µg/mL (≈ 0.278 µM)
MIC [9, 20]: 0.05 µg/mL (≈ 0.139 µM)
MIC [10]: 0.2 µg/mL (≈ 0.556 µM)
ED50 [11]: 5 mg/kg
ED50 [12]: 35 mg/kg
ED50 [14]: 2 mg/kg
MIC [15, 17]: 0.2 µg/mL (≈ 0.556 µM)

CCN[C@H](C)[C@H]1CCN(c2cc3c(cc2F)c(=O)c(C(=O)O)cn3C2CC2)C1 (mixture of isomers; form 2)
MIC [1]: 0.2 µg/mL
ED50 [2]: 8 mg/kg
MIC [3]: 0.025 µg/mL
MIC [4]: 6.3 µg/mL
MIC [5]: 0.05 µg/mL
MIC [6]: 0.4 µg/mL
MIC [7]: 0.8 µg/mL
MIC [8]: 0.1 µg/mL
MIC [9]: 0.05 µg/mL
MIC [10]: 0.2 µg/mL
ED50 [11]: 1 mg/kg
ED50 [12]: 13 mg/kg
ED50 [14]: 2 mg/kg
MIC [15]: 0.1 µg/mL

NCC1CCN(c2c(F)c(N)c3c(=O)c(C(=O)O)cn(C4CC4)c3c2F)C1 (stereo unspecified)
MIC [1]: 0.013 µg/mL (≈ 0.0344 µM)
ED50 [2]: 11 mg/kg
MIC [3, 17]: 0.003 µg/mL (≈ 0.00793 µM)
MIC [4]: 0.1 µg/mL (≈ 0.264 µM)
MIC [5, 18]: 0.003 µg/mL (≈ 0.00793 µM)
MIC [6]: 0.025 µg/mL (≈ 0.0661 µM)
MIC [7]: 0.05 µg/mL (≈ 0.132 µM)
MIC [8, 19]: 0.013 µg/mL (≈ 0.0344 µM)
MIC [9, 20]: 0.003 µg/mL (≈ 0.00793 µM)
MIC [10]: 0.025 µg/mL (≈ 0.0661 µM)
ED50 [11]: 0.6 mg/kg
ED50 [12]: 12 mg/kg
ED50 [14]: 1 mg/kg
MIC [15, 17]: 0.006 µg/mL (≈ 0.0159 µM)

CNCC1CCN(c2c(F)c(N)c3c(=O)c(C(=O)O)cn(C4CC4)c3c2F)C1 (stereo unspecified)
MIC [1]: 0.025 µg/mL (≈ 0.0637 µM)
MIC [3, 17]: 0.006 µg/mL (≈ 0.0153 µM)
MIC [4]: 0.4 µg/mL (≈ 1.02 µM)
MIC [5, 18]: 0.003 µg/mL (≈ 0.00765 µM)
MIC [6]: 0.05 µg/mL (≈ 0.127 µM)
MIC [7]: 0.2 µg/mL (≈ 0.51 µM)
MIC [8, 19]: 0.025 µg/mL (≈ 0.0637 µM)
MIC [9, 20]: 0.003 µg/mL (≈ 0.00765 µM)
MIC [10]: 0.05 µg/mL (≈ 0.127 µM)
ED50 [12]: 8 mg/kg
Cytotoxicity [13]: 7.8 µg/mL
Dose [16]: >100 mg/kg
ED50 [14]: 1 mg/kg
MIC [15, 17]: 0.013 µg/mL (≈ 0.0331 µM)
